Test results from ChEMBL document CHEMBL3808334, “Synthesis and in vitro evaluation of novel triazine analogues as anticancer agents and their interaction studies with bovine serum albumin” (Eur J Med Chem, 2016).

What was measured:
Format in all cases: functional
[1] = system: NCI-H522; assay: Growth inhibition of human NCI-H522 cells assessed as cell growth at 10^-5 M incubated for 48 hrs by sulforhodamine B assay; conditions: NCI-H522, 48 h, read-out: Activity
[2] = Growth inhibition of human SF295 cells assessed as cell growth at 10 uM incubated for 48 hrs by sulforhodamine B assay; conditions: SF-295, 48 h, read-out: Activity
[3] = system: CCRF-CEM; assay: Growth inhibition of human CCRF-CEM cells incubated for 48 hrs by sulforhodamine B assay
Outline: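 Leukemia line in the five-dose format: five concentrations from 10-fold or ½-log serial dilutions. Plated at 5,000–40,000 cells per well, preincubated 24 h, then compound added for 48 h at 37 °C, 5% CO₂. Sulforhodamine B absorbance read at 515 nm. Growth is computed against time-zero (Tz) and control (C) readings; GI₅₀ is where [(Ti−Tz)/(C−Tz)]×100 = 50.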

[4] = system: M14; assay: Growth inhibition of human M14 cells assessed as cell growth at 10^-8 M incubated for 48 hrs by sulforhodamine B assay; conditions: M14, 48 h, read-out: Activity
[5] = Growth inhibition of human OVCAR5 cells assessed as cell growth at 10^-6 M incubated for 48 hrs by sulforhodamine B assay; conditions: OVCAR-5, 48 h, read-out: Activity
[6] = Growth inhibition of human PC3 cells assessed as cell growth at 10^-6 M incubated for 48 hrs by sulforhodamine B assay; conditions: PC-3, 48 h, read-out: Activity
[7] = system: EKVX; assay: Growth inhibition of human EKVX cells assessed as cell growth at 10^-6 M incubated for 48 hrs by sulforhodamine B assay; conditions: read-out: Activity
Outline: (§1)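 Cells seeded at 5,000–40,000/well according to doubling time and preincubated 24 h at 37 °C, 5% CO2. Time-zero plates were TCA-fixed. DMSO concentrate was diluted in medium with 50 µg/ml gentamicin to give five concentrations (10-fold or ½ log steps), then exposed 48 h. Cells were TCA-fixed, stained with 0.4% SRB and read at 515 nm. Percent growth was taken against time-zero and control; GI50, TGI and LC50 derived.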

[8] = system: EKVX; assay: Growth inhibition of human EKVX cells incubated for 48 hrs by sulforhodamine B assay; outline: as §1
[9] = Growth inhibition of human ovarian cancer cells incubated for 48 hrs by sulforhodamine B assay; conditions: Cancer cell lines; for CC50: read-out: LC50 (the source's name)
[10] = system: ACHN; assay: Growth inhibition of human ACHN cells assessed as cell growth at 10^-5 M incubated for 48 hrs by sulforhodamine B assay; conditions: read-out: Activity
Outline: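 Five-dose assay: five concentrations from 10-fold or ½-log serial dilutions. Cells are plated at 5,000–40,000 per well according to doubling time, grown 24 h, then exposed 48 h at 37 °C, 5% CO₂. Fixed with cold 50% TCA (final addition) for 60 min at 4 °C and stained with 0.4% SRB in 1% acetic acid. Bound dye is solubilized in 10 mM Tris base and read at 515 nm. GI₅₀ is where [(Ti−Tz)/(C−Tz)]×100 = 50, with a time-zero plate as Tz.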

[11] = system: K562; assay: Growth inhibition of human K562 cells assessed as cell growth at 10^-5 M incubated for 48 hrs by sulforhodamine B assay; conditions: K562, 48 h, read-out: Activity
[12] = system: SK-MEL-2; assay: Growth inhibition of human SK-MEL-2 cells assessed as cell growth at 10^-5 M incubated for 48 hrs by sulforhodamine B assay; conditions: SK-MEL-2, 48 h, read-out: Activity
[13] = Growth inhibition of human LOXIMVI cells assessed as cell growth at 10^-4 M incubated for 48 hrs by sulforhodamine B assay; conditions: LOX IMVI, read-out: Activity
[14] = system: NCI-H322M; assay: Growth inhibition of human NCI-H322M cells assessed as cell growth at 10^-5 M incubated for 48 hrs by sulforhodamine B assay; conditions: read-out: Activity
[15] = system: KM12; assay: Growth inhibition of human KM12 cells assessed as cell growth at 10^-8 M incubated for 48 hrs by sulforhodamine B assay; conditions: KM12, 48 h, read-out: Activity
[16] = system: SK-MEL-28; assay: Growth inhibition of human SK-MEL-28 cells assessed as cell growth at 10^-7 M incubated for 48 hrs by sulforhodamine B assay; conditions: SK-MEL-28, 48 h, read-out: Activity
[17] = Growth inhibition of human SNB75 cells assessed as cell growth at 10 uM incubated for 48 hrs by sulforhodamine B assay; conditions: SNB-75, 48 h, read-out: Activity
[18] = system: M14; assay: Growth inhibition of human M14 cells assessed as cell growth at 10^-5 M incubated for 48 hrs by sulforhodamine B assay; conditions: M14, 48 h, read-out: Activity
[19] = Growth inhibition of human SKOV3 cells assessed as cell growth at 10^-7 M incubated for 48 hrs by sulforhodamine B assay; conditions: SK-OV-3, 48 h, read-out: Activity
[20] = system: NCI-H322M; assay: Growth inhibition of human NCI-H322M cells assessed as cell growth at 10 uM incubated for 48 hrs by sulforhodamine B assay; conditions: read-out: Activity
[21] = system: KM12; assay: Growth inhibition of human KM12 cells assessed as cell growth at 10^-4 M incubated for 48 hrs by sulforhodamine B assay; conditions: KM12, 48 h, read-out: Activity
[22] = Growth inhibition of human HOP62 cells assessed as cell growth at 10^-8 M incubated for 48 hrs by sulforhodamine B assay; conditions: HOP-62, 48 h, read-out: Activity
[23] = system: NCI-H460; assay: Growth inhibition of human NCI-H460 cells incubated for 48 hrs by sulforhodamine B assay; conditions: NCI-H460, 48 h
Outline: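 Cells were plated at 5,000–40,000 per well according to doubling time and preincubated 24 h at 37 °C in 5% CO2; time-zero plates were then TCA-fixed. Five concentrations (10-fold or ½-log dilutions, DMSO stock) were incubated 48 h. Cells were TCA-fixed, stained with 0.4% SRB and read at 515 nm. GI50 was taken where [(Ti−Tz)/(C−Tz)]×100 = 50.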

[24] = system: NCI-H23; assay: Growth inhibition of human NCI-H23 cells assessed as cell growth at 10 uM incubated for 48 hrs by sulforhodamine B assay; conditions: NCI-H23, 48 h, read-out: Activity
[25] = Growth inhibition of human SW620 cells assessed as cell growth at 10^-6 M incubated for 48 hrs by sulforhodamine B assay; conditions: SW-620, 48 h, read-out: Activity
[26] = read-out: LC50 (the source's name)
[27] = read-out: pLC50 (the source's name) (converted)

Clc1ccc(-c2nc(Nc3ccc(-c4nc5ccccc5[nH]4)cc3)nc(N3CCOCC3)n2)cc1
growth at 10 µM [1]: -76% | growth at 10 µM [2]: -94.4% | GI50 ([3]; read-out: GI50): 0.259 µM | TGI ([3]; read-out: TGI): 0.687 µM | GI50 ([3]; read-out: pGI50 (converted)): 0.257 µM | TGI ([3]; read-out: pTGI (converted)): 0.692 µM | growth at 0.01 µM [4]: 94% | growth at 1 µM [5]: 32% | growth at 1 µM [6]: 13% | growth at 1 µM [7]: 58% | GI50 ([8]; read-out: GI50): 1.14 µM | TGI ([8]; read-out: TGI): 2.63 µM | GI50 ([8]; read-out: pGI50 (converted)): 1.15 µM | TGI ([8]; read-out: pTGI (converted)): 2.63 µM | GI50 [9]: 0.92 µM | TGI [9]: 2.3 µM | CC50 [9]: 5.2 µM | growth at 10 µM [10]: -87% | growth at 10 µM [11]: -70% | growth at 10 µM [12]: -87% | growth at 100 µM [13]: 2% | growth at 10 µM [14]: -80% | growth at 0.01 µM [15]: 98% | growth at 0.1 µM [16]: 102% | growth at 10 µM [17]: -92.6% | growth at 10 µM [18]: -85% | growth at 0.1 µM [19]: 99% | growth at 10 µM [20]: -92.8% | growth at 100 µM [21]: -67% | growth at 0.01 µM [22]: 91% | GI50 ([23]; read-out: GI50): 0.222 µM | TGI ([23]; read-out: TGI): 0.491 µM | GI50 ([23]; read-out: pGI50 (converted)): 0.224 µM | TGI ([23]; read-out: pTGI (converted)): 0.49 µM | growth at 10 µM [24]: -83.4% | growth at 1 µM [25]: -72%

c1ccc2[nH]c(-c3ccc(Nc4nc(N5CCCCC5)nc(N5CCOCC5)n4)cc3)nc2c1
growth at 10 µM [1]: -24% | growth at 10 µM [2]: -51.4% | GI50 ([3]; read-out: GI50): 3.25 µM | CC50 [3, 26]: > 100 µM | TGI ([3]; read-out: TGI): > 100 µM | GI50 ([3]; read-out: pGI50 (converted)): 3.24 µM | CC50 [3, 27]: > 100 µM | TGI ([3]; read-out: pTGI (converted)): > 100 µM | growth at 0.01 µM [4]: 95% | growth at 1 µM [5]: 103% | growth at 1 µM [6]: 101% | growth at 1 µM [7]: 84% | GI50 ([8]; read-out: GI50): 2.68 µM | LC50 ([8]; read-out: LC50): > 100 µM | TGI ([8]; read-out: TGI): > 100 µM | GI50 ([8]; read-out: pGI50 (converted)): 2.69 µM | LC50 ([8]; read-out: pLC50 (converted)): > 100 µM | TGI ([8]; read-out: pTGI (converted)): > 100 µM | GI50 [9]: 3.46 µM | TGI [9]: 22.6 µM | CC50 [9]: 26.9 µM | growth at 10 µM [10]: 9% | growth at 10 µM [11]: -21% | growth at 10 µM [12]: -38% | growth at 100 µM [13]: -65% | growth at 10 µM [14]: 29% | growth at 0.01 µM [15]: 101% | growth at 0.1 µM [16]: 100% | growth at 10 µM [17]: -0.68% | growth at 10 µM [18]: -45% | growth at 0.1 µM [19]: 101% | growth at 10 µM [20]: 35% | growth at 100 µM [21]: -40% | growth at 0.01 µM [22]: 96% | GI50 ([23]; read-out: GI50): 2.44 µM | CC50 [23, 26]: > 100 µM | TGI ([23]; read-out: TGI): 6.18 µM | GI50 ([23]; read-out: pGI50 (converted)): 2.45 µM | CC50 [23, 27]: > 100 µM | TGI ([23]; read-out: pTGI (converted)): 6.17 µM | growth at 10 µM [24]: 19.7% | growth at 1 µM [25]: 96%
